# Screens: PubChem, ICCB-Longwood Screening Facility, Harvard Medical School
# BasE inh: BasE siderophore enzyme inhibitors, primary screen, biochemical, Acinetobacter baumannii ATCC 17978, fluorescence polarization. inhibition, % (test concentration not listed). 84,000 compounds, 0.1% hits. purified BasE, fluorescence polarization binding displacement. AID 485350, 2010; in the data active means inhibition above about 25%, passing the limit was not always enough;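 further: 0% = negative plate control signal and 100% = positive plate control signal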
# KSHV LANA nucl: inhibitors of KSHV LANA-nucleosome binding, primary screen, biochemical, fluorescence polarization, FITC-LANA1-23, chicken nucleosomes. FITC-LANA1-23 / chicken nucleosome fluorescence polarization; hits give low values. z-score (test concentration not listed). 51,000 compounds, 0.3% hits;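 active means both repeat wells score below -2 in polarization z-score versus plate sample wells, excluding overly bright wells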
#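 test system = FITC-LANA peptide and chicken nucleosomes | amount = 240 nM purified chicken nucleosomes (480 nM peptide binding sites), final | reagent = 50 nM FITC-LANA1-23 probe | medium = TEN-BT buffer, pH 7.5 | doses = single compound addition by pin transfer, 100 nL per well | timing = 10–45 min, room temperature | detection = fluorescence polarization | repeats = duplicate plates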
# Starred values were filed as active, the others as inactive; . = not tested or not shown. Rows were chosen to be rich in hits. Some 0.3% of all compounds tested hit in one or more screens of this group.
SMILES,BasE inh,KSHV LANA nucl
O=c1ccc2cc3c4c(c2o1)CCCN4CCC3,17.0,-5.21*
COc1cccc2c1C(=O)c1c(O)c3c(c(O)c1C2=O)C[C@@](O)(C(=O)CO)C[C@@H]3O[C@H]1C[C@H](N)[C@@H](O)[C@H](C)O1,.,-11.4
NS(=O)(=O)c1ccc(NNC(=O)C2CCN(C(=O)OCc3ccccc3)CC2)cc1,-2.5,0.594
NS(=O)(=O)c1ccc(N2CCOCC2)c(C(=O)O)c1,1.1,.
COCC(C)n1c(-c2cccs2)csc1=Nc1cccnc1 (configuration not stated),-0.2,.
COc1ccccc1C1C2=C(CC(C)(C)CC2=O)Nc2nc3ccccc3n21 (configuration not stated),1.1,-0.738
O=C(NCCN1C(=O)S/C(=C\c2ccc(Cl)cc2)C1=O)c1oc2ccccc2c1CSc1ncn[nH]1,2.7,.
O=C(NCc1ccccc1)c1cccnc1Nc1ccccc1,0.4,-1.1
CCc1cccc(C)c1NC(=O)C1COc2ccccc2O1 (configuration not stated),0.5,.
CC(=O)Nc1ccccc1C(=O)OCc1nnc(-c2ccccc2)o1,3.5,-0.47
O=C(c1cnn(-c2ccccc2)n1)N(Cc1nc2ccccc2c(=O)[nH]1)CC1CCCO1 (configuration not stated),-30.6,.
CCN1CC=C2C(C1)C(c1ccc(Cl)s1)C(C#N)=C(N)C2(C#N)C#N (configuration not stated),19.8,-5.85*
O=c1cc(CN2CCCc3ccccc32)nc2sccn12,12.2,-7.88*
O=c1oc2ccccc2c(O)c1Cc1cc(Cl)c2cccnc2c1O,23.4,.
O=C(CC1SC(=O)NC1=O)Nc1ccccc1NC(=O)CC1SC(=O)NC1=O (configuration not stated),1.3,0.0525
CC(C)NC(=O)NC1C2CC3CC(C2)CC1C3 (configuration not stated),-0.8,1.52
O=C(O)c1ccccc1O,-1.4,0.213
Cc1cc(O)c(Cc2cc(Cl)c3cccnc3c2O)c(=O)o1,77.8*,.
O=C(O)CCc1ccc(-c2ccc(F)cc2)n1CCC(=O)O,2.4,-2.12*
O=C(O)c1ccc(C2SCCCS2)cc1,0.6,.
CCN(CC)C(=O)Cn1c(=O)cc(C)c2c(C)nn(-c3cccc(F)c3)c21,0.4,0.129
Cc1ccc2c(c1)c1c3c(nccn32)CCC1,10.5,-3.24*
Cc1cc(C(=O)CO/N=C/c2ccco2)c(C)n1-c1ccc(OC(F)F)cc1,-2.9,.
CCNCc1cccs1,-1.6,.
O=C(Cn1cc(/C=N/NC(=S)Nc2ccccc2)c2ccccc21)NCc1ccco1,0.2,-0.956
SMILES,BasE inh,KSHV LANA nucl
Cc1cccc(OCC(N)=O)c1,22.2,.
O=C1CCCC2=C1Sc1ccccc1N2,12.8,-2.69*
COC(=O)C1=CNC=C(C(=O)OC)C1c1ccc(Cl)cc1,0.6,0.369
COc1ccc(C(=O)c2ccccc2)c(O)c1,0.4,-0.266
CC(C)(C)CC(C)(C)NC(=O)Nc1cccc(Cl)c1,1.9,-2.02*
COc1cccc(C(=O)N2CCN(c3ccccc3)CC2)c1,3.0,.
Cc1ccc2cc3c(nc2c1)N(c1ccc(C(=O)O)cc1)CC3,3.3,0.147
COc1cccc(C(=O)NCCc2cc3ccc(OC)cc3[nH]c2=O)c1,-6.1,0.267
CCN(CC)C(=O)Cn1cc(/C=C2\C(=O)NC(=O)N(CC)C2=O)c2ccccc21,1.3,-2.71*
COCCn1c(SCC(=O)NC23CC4CC(CC(C4)C2)C3)nnc1-c1ccncc1,-0.1,.
COc1ccccc1-n1cc(C(=O)c2ccccc2O)cc(C#N)c1=O,-0.1,.
COc1cccc(N2CCN(C(=O)c3nn(C)c4c3COc3ccccc3-4)CC2)c1,2.7,-2.28*
CCOC(=O)c1c2ccc(O)cc2n2ccccc12,.,-6.99*
COc1cccc2c1C(=O)c1c(O)c3c(c(O)c1C2=O)C[C@@](O)(C(C)=O)C[C@@H]3O[C@H]1C[C@H](N)[C@H](O)[C@H](C)O1,.,-8.31*
COC(=O)CC1SC(=O)NC1=S (configuration not stated),32.0,-5.15*
CN(C)c1ccc2c3c(cccc13)C(=O)N(c1nc3ccccc3n1C)C2=O,0.3,-0.971
CCCCSC1=C(C#N)C(=O)NC(CO)S1 (configuration not stated),0.2,-0.748
O=c1c(-c2ccc(Oc3ccccc3)cc2)[n+]([O-])c2ccccc2n1O,0.4,0.258
N#CCCN(/N=C/c1ccccc1)C1=NS(=O)(=O)c2ccccc21,2.5,.
Cc1cccc(OCC(=O)N(Cc2ccco2)Cc2ccco2)c1,27.8*,0.493
O=C1N=C(N2CCCC2)S/C1=C/c1ccc(-c2ccccc2)o1,0.6,-0.226
Cc1ccc(/C=N/c2sccc2C#N)cc1,.,-6.48*
